Reference: ChEMBL document CHEMBL5678798 (Clin Cancer Res, 2009)
The source made the active and inactive calls. The rule behind the calls is not given here.

Experiments:
[1] = Antiproliferative activity against human HuNS1 cells assessed as reduction in cell viability after 72 hrs by CellTiter-Glo assay; format: functional, cell-based; details: HuNS1, 72 h
Outline: (§1)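 Cells seeded in 96-well plates, left overnight at 37°C, then exposed to a range of test concentrations for 72 h. Viability read by CellTiter-Glo luminescence; IC50 from four-parameter curve fit. Lines kept at 37°C, 5% CO2, in recommended growth medium.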

A549 = assay: Antiproliferative activity against human A549 cells assessed as reduction in cell viability after 72 hrs by CellTiter-Glo assay; format: functional, cell-based; details: A549, 72 h; outline: as §1
LNCaP = assay: Antiproliferative activity against human LNCaP cells assessed as reduction in cell viability after 72 hrs by CellTiter-Glo assay; format: functional, cell-based; outline: as §1
MCF7 = assay: Induction of cell cycle arrest in human MCF7 cells assessed as effect on sub-2N-DNA content at 0.03 to 10 uM incubated for 24 to 48 hrs by propidium iodide staining based flow cytometric analysis; format: functional; details: dose 0.03-10 µM, time lower 24.0 hrs, time upper […]
Outline: (§2)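 COLO 205, MCF-7 or NCI-H929 cells seeded in 96-well plates overnight at 37°C, then exposed to DMSO or increasing compound concentrations for 24 or 48 h. Fixed and stained with propidium iodide (Vindelov method), then analysed by flow cytometry for sub-G1, G1, S and G2-M fractions. Experiment repeated twice.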

NCI-H929 = assay: Induction of cell cycle arrest in human NCI-H929 cells assessed as cells accumulation at G1 phase at 1 umol/L incubated for 48 hrs by propidium iodide staining based flow cytometric analysis (reference value: 42%); format: functional; details: dose 1 µmol/L, at 1 µM; outline: as §2
[2] = In vivo inhibition of IGF1R in mouse NIH-3T3/LISN cells implanted in IGF1-stimulated nu/nu CD-1 mouse assessed as reduction in IGF1R phosphorylation at 30 mg/kg, po pretreated for 4 to 8 hrs followed by IGF1 stimulation and measured after 10 min by […] relative to control; format: functional; details: time 240-490 min
Outline: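 Time course: tumor-bearing female nu/nu CD-1 mice, three per group, given a single oral 30 mg/kg dose or vehicle. IGF-I given 10 min before blood and tumor collection at each time point. Tumor phospho-IGF-IR/total IGF-IR measured by capture-plate europium phosphotyrosine assay and expressed as % of ligand-stimulated control.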

[3] = biological target: RAC-beta serine/threonine-protein kinase (Homo sapiens, UniProt P31751); assay: Inhibition of AKT2 (unknown origin)
[4] = biological target: Protein kinase C epsilon type (Homo sapiens, UniProt Q02156); assay: Inhibition of PKCepsilon (unknown origin)
[5] = biological target: Tyrosine-protein kinase ZAP-70 (Homo sapiens, UniProt P43403); assay: Inhibition of ZAP70 (unknown origin)
[6] = biological target: Protein-tyrosine kinase 6 (Homo sapiens) (UniProt Q13882); assay: Inhibition of N-terminal His6-tagged recombinant full-length human BRK expressed in baculovirus infected Sf21 cells at 0.3 uM by filter binding assay relative to control
Outline: (§3)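 Outsourced single-concentration screen in a commercial panel of 233 protein kinases, run as radiometric filter-binding activity assays. Test agent was tested at 0.3 or 3 µmol/L, as given in each line, from a 10 mmol/L DMSO stock. Activity is expressed as percent inhibition relative to control.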

[7] = biological target: Fibroblast growth factor receptor 2 (Homo sapiens) (UniProt P21802); assay: Inhibition of N-terminal, His6-tagged recombinant human FGFR2 (456 to 765 residues) expressed in baculovirus infected Sf21 cells at 0.3 uM by filter binding assay relative to control
[8] = biological target: Macrophage colony-stimulating factor 1 receptor (Homo sapiens) (UniProt P07333); assay: Inhibition of N-terminal His6-tagged recombinant human Fms (538 to end residues) expressed in baculovirus infected Sf21 cells at 0.3 uM by filter binding assay relative to control
[9] = biological target: Serine/threonine-protein kinase Nek3 (Homo sapiens) (UniProt P51956); assay: Inhibition of N-terminal 6His-tagged recombinant full length human NEK3 expressed in baculovirus infected Sf21 cells at 0.3 uM by filter binding assay relative to control
Outline: (§4)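 KinaseProfiler panel of 233 kinases: radiometric filter-binding activity assays with compound at 0.3 or 3 µmol/L. Read-out is percent inhibition.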

[10] = biological target: Protein kinase C iota type (Homo sapiens) (UniProt P41743); assay: Inhibition of N-terminal His6-tagged recombinant full-length human PKCiota expressed in Sf21 cells at 0.3 uM by filter binding assay relative to control; outline: as §3
[11] = biological target: Testis-specific serine/threonine-protein kinase 2 (Homo sapiens) (UniProt Q96PF2); assay: Inhibition of N-terminal His6-tagged recombinant full length human TSSK2 expressed in baculovirus infected Sf21 cells at 0.3 uM by filter binding assay relative to control; outline: as §3
[12] = biological target: Dual specificity tyrosine-phosphorylation-regulated kinase 2 (Homo sapiens) (UniProt Q92630); assay: Inhibition of 6His-tagged recombinant full-length human DYRK2 expressed in baculovirus infected Sf21 cells at 3 uM by filter binding assay relative to control; outline: as §4
[13] = biological target: Ephrin type-A receptor 1 (Homo sapiens) (UniProt P21709); assay: Inhibition of N-terminal 6His-tagged recombinant human EphA1 (568 to end residues) expressed in baculovirus infected Sf21 cells at 3 uM by filter binding assay relative to control; outline: as §3
[14] = biological target: Fibroblast growth factor receptor 4 (Homo sapiens) (UniProt P22455); assay: Inhibition of N-terminal His6-tagged recombinant human FGFR4 (442 to 755 residues) expressed in baculovirus infected Sf21 cells at 3 uM by filter binding assay relative to control
[15] = biological target: Mitogen-activated protein kinase kinase kinase 9 (Homo sapiens) (UniProt P80192); assay: Inhibition of N-terminal 6His-tagged recombinant human MLK1 (134 to 414 residues) expressed in baculovirus infected Sf21 cells at 3 uM by filter binding assay relative to control; outline: as §3
[16] = biological target: Protein-tyrosine kinase 2-beta (Homo sapiens) (UniProt Q14289); assay: Inhibition of N-Terminal His6-tagged recombinant full-length human Pyk2 expressed in baculovirus infected Sf21 cells at 3 uM by filter binding assay relative to control; outline: as §4
[17] = biological target: Serine/threonine-protein kinase Sgk1 (Homo sapiens) (UniProt O00141); assay: Inhibition of human SGK at 3 uM by filter binding assay relative to control
[18] = biological target: Tyrosine-protein kinase HCK (Homo sapiens, UniProt P08631); assay: Inhibition of N-terminal 6His-tagged recombinant human Hck (230 to 497 residues) expressed in baculovirus infected Sf21 cells by filter binding assay
[19] = biological target: Insulin-like growth factor 1 receptor (Homo sapiens, UniProt P08069); assay: Inhibition of N-terminal 6His-tagged recombinant human IGF-1R (959 to end residues) expressed in baculovirus infected Sf21 cells by filter binding assay
[20] = biological target: Serine/threonine-protein kinase PAK 3 (Homo sapiens, UniProt O75914); assay: Inhibition of C-terminal His6-tagged recombinant human full-length PAK3 expressed in baculovirus infected Sf21 cells by filter binding assay
[21] = biological target: Tyrosine-protein kinase FRK (Homo sapiens, UniProt P42685); assay: Inhibition of N-terminal 6His-tagged recombinant human PTK5 (218 to end residues) expressed in baculovirus infected Sf21 cells by filter binding assay

Macrophage colony-stimulating factor 1 receptor (Homo sapiens), sequence (P07333 whole entry): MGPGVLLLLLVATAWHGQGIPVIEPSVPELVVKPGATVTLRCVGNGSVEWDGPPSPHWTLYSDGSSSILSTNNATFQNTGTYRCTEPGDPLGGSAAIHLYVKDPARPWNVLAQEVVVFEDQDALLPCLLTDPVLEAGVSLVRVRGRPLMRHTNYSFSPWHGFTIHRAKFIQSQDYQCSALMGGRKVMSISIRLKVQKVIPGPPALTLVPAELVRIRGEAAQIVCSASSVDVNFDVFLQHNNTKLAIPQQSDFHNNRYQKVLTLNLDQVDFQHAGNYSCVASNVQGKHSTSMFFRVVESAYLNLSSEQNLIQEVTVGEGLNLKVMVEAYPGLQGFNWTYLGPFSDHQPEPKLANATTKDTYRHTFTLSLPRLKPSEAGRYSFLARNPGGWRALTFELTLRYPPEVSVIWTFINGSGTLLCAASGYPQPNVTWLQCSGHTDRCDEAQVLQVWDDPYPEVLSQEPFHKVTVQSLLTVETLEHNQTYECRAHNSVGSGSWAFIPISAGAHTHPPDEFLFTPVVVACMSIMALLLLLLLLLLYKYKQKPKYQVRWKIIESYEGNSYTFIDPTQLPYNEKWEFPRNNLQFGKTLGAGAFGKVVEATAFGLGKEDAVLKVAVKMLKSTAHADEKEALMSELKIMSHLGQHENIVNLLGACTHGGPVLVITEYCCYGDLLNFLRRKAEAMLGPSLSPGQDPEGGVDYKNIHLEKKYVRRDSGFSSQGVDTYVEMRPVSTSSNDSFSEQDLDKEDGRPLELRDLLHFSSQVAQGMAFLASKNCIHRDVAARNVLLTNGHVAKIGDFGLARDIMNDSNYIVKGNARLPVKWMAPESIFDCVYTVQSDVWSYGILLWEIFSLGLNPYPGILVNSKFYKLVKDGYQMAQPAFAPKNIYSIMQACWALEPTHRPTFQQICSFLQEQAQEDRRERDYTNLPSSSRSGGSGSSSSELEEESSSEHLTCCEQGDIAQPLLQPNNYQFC
Insulin-like growth factor 1 receptor, sequence (P08069 31-736 limits assumed): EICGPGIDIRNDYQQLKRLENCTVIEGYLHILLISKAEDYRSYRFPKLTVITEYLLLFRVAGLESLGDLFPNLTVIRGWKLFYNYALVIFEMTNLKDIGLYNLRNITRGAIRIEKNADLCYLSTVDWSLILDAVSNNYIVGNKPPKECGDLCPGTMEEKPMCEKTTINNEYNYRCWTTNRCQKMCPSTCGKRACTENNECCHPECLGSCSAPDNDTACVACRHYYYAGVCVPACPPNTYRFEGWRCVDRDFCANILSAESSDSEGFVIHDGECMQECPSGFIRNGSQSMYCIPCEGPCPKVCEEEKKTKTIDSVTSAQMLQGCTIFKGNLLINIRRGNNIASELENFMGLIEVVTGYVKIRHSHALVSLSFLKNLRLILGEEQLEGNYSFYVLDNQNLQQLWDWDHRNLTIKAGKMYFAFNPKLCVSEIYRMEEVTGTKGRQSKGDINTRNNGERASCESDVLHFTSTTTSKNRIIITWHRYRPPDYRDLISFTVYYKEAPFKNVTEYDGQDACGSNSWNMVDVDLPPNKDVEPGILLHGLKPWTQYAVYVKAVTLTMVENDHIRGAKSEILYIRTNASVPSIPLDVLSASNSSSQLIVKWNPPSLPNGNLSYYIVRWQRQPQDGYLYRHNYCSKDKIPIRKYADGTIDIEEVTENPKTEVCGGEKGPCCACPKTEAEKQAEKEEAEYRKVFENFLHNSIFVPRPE
Insulin-like growth factor 1 receptor, sequence (P08069 741-1367 limits assumed): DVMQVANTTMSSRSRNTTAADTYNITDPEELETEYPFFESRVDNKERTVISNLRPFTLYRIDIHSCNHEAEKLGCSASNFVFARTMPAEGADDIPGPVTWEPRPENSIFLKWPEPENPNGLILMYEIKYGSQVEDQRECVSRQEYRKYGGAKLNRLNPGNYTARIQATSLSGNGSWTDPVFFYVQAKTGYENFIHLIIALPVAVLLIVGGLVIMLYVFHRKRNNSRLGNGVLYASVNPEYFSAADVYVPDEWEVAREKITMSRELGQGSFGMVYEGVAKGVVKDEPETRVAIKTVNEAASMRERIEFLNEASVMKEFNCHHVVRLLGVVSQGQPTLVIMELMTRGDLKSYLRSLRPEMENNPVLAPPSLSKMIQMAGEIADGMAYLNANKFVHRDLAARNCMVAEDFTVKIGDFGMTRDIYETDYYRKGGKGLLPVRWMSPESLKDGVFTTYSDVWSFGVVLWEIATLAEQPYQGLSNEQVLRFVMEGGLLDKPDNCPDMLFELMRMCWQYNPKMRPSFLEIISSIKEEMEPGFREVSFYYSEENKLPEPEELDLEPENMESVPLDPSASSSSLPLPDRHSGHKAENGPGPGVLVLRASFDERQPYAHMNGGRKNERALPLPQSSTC
Serine/threonine-protein kinase Nek3 (Homo sapiens), sequence (P51956 whole entry): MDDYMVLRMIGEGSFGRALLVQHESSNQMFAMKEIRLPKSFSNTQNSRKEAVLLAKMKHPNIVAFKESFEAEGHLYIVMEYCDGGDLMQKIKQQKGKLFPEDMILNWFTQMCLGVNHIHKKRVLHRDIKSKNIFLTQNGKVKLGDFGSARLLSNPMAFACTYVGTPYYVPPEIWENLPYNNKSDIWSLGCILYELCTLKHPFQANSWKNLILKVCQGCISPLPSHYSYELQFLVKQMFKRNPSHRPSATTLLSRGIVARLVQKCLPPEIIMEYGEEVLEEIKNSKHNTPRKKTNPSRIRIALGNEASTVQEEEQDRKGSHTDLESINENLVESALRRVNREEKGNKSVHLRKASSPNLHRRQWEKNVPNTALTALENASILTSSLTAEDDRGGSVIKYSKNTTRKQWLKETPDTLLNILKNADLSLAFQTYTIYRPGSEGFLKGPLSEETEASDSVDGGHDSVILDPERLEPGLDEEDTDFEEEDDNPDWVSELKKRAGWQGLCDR
Protein-tyrosine kinase 6 (Homo sapiens), sequence (Q13882 whole entry, looked up): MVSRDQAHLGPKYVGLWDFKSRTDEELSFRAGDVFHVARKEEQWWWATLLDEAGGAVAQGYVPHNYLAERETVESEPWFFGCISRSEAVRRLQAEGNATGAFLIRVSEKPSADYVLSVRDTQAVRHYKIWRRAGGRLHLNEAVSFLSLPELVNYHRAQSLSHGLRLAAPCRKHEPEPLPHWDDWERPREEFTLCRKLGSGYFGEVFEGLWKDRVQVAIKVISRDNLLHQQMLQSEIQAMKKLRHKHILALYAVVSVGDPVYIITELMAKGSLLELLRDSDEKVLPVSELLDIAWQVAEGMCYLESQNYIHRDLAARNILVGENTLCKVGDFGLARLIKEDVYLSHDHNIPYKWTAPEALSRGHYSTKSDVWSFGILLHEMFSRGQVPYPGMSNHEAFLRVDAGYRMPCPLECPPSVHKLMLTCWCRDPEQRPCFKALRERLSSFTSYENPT
Serine/threonine-protein kinase Sgk1 (Homo sapiens), sequence (O00141 whole entry, the tested form may be a part): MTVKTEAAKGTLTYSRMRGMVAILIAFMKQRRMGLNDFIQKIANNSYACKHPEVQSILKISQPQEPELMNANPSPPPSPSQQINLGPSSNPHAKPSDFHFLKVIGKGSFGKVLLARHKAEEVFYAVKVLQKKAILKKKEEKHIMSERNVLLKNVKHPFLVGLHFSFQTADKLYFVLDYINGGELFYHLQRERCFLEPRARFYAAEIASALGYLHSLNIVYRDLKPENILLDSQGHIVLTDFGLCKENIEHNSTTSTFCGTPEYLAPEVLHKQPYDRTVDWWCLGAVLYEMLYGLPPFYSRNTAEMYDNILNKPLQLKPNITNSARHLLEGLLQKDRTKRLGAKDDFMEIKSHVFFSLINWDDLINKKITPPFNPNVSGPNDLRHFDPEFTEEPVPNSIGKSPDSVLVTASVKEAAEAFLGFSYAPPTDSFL
Dual specificity tyrosine-phosphorylation-regulated kinase 2 (Homo sapiens), sequence (Q92630 whole entry): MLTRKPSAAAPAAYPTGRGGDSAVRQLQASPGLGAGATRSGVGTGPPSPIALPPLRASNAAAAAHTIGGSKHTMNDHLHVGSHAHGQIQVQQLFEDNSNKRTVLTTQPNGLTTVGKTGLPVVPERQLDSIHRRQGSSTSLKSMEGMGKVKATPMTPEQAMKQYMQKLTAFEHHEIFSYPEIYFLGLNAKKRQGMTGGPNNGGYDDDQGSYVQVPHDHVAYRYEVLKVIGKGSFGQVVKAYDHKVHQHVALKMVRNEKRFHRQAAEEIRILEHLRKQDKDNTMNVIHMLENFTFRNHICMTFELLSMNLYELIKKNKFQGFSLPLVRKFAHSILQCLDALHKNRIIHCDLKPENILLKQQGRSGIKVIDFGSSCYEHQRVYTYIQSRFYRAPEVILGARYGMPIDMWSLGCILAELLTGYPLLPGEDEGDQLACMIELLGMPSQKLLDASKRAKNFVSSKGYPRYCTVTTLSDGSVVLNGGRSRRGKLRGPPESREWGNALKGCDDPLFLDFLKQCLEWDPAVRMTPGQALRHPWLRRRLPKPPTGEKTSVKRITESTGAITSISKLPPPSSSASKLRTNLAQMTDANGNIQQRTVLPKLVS
Tyrosine-protein kinase HCK, sequence (P08631 whole entry, the tested form may be a part): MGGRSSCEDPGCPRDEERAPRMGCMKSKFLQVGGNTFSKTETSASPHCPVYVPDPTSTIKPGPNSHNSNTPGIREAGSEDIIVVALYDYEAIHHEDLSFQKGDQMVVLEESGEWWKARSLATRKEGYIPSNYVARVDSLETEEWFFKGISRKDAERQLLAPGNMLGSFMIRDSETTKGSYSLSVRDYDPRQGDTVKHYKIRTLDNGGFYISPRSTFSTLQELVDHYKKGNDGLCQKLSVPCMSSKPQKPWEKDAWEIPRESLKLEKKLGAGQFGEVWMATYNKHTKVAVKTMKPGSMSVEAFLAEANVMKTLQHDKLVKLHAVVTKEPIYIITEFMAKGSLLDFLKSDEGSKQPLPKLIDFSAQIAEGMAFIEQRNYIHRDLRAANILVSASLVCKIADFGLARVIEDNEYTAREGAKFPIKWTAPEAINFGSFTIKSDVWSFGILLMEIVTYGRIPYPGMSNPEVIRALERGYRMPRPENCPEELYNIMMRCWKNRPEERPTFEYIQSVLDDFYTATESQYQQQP

## CCc1cc(Nc2nccc(-c3c(-c4ccc(OC)c(C(=O)Nc5c(F)cccc5F)c4)nc4ccccn34)n2)c(OC)cc1N1CCC(N2CCN(S(C)(=O)=O)CC2)CC1
[1]
  IC50: > 30000 nM
A549
  IC50: > 20000 nM
LNCaP
  IC50: > 20000 nM
MCF7
  Activity: inactive
NCI-H929
  Activity: 79%
[2]
  inhibition in vivo at 30 mg/kg: > 90%
[3]
  IC50: > 10000 nM
[4]
  IC50: 10000 nM
[5]
  IC50: > 20000 nM
[6]
  inhibition: 25%
[7]
  inhibition: 21%
[8]
  inhibition: 10%
[9]
  inhibition: 1%
[10]
  inhibition: 0%
[11]
  inhibition: 4%
[12]
  inhibition: -8%
[13]
  inhibition: 22%
[14]
  inhibition: 29%
[15]
  inhibition: -8%
[16]
  inhibition: 24%
[17]
  inhibition: 1%
[18]
  IC50: 275 nM
[19]
  IC50: 58 nM
[20]
  IC50: 103 nM
[21]
  IC50: 16 nM
